High-throughput results as filed in PubChem.
KCNQ1 act – human KCNQ1 channel potentiation or activation. P51787. CHO-K1 KCNQ1, thallium flux FluxOR fluorescence; hits give high values. B-score at 10 µM. 310,000 tested, 0.35% active. AID 2648;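 active means fluorescence ratio B-score, a plate-corrected score, at least three library SD, with initial intensity B-score within 5 SD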
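Medium – assay buffer, equal DMSO in all wells · Material – CHO-K1 cell line with stable KCNQ1 potassium channel expression · Signal – kinetic FluxOR thallium fluorescence, 10-s 1-Hz baseline, 110-s post-stimulus read · Compound – single concentration per compound, DMSO matched to controls · Schedule – 37 °C overnight plating, 90-min dark dye load, 20-min compound pretreatment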
hERG protect – compounds protecting human hERG from proarrhythmic drug block. CHO-hERG, FluxOR thallium flux, dofetilide IC70 present. activation (rescue from dofetilide block), less the hit threshold, % at 10 µM. 310,000 tested, 0.51% active;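 active means activation above the mean of controls blocked by dofetilide plus 5 SD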;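 further: thallium influx through hERG after potassium depolarization seen as dye fluorescence rise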
KCNK9 block – blocks the human KCNK9 two-pore domain potassium channel | 310,000 tested, 1.2% active | Q9NPC2 | HEK293 KCNK9, FluxOR thallium flux fluorescence; hits give low values | AID 488922 | B-score at 10 µM;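 active means ratio B-score over 3 SD below the library mean, with starting fluorescence within 5 SD of its mean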;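 further: negative B-score means less thallium flux so channel inhibition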
KCNK3 block – human KCNK3 channel inhibition, primary screen; O14649; CHO-KCNK3 thallium flux, FluxOR fluorescence; hits give low values; B-score at 10 µM; 340,000 tested, 0.84% active; AID 602410;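 active means B-score under library mean minus 4 SD, starting fluorescence ratio at most library mean plus 5 SD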;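 further: more negative B-score means stronger inhibition of thallium flux through KCNK3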
KCNQ1 block – inhibitors of human KCNQ1 potassium channel; B-score at 10 µM; CHO-K1 KCNQ1, FluxOR thallium flux fluorescence; hits give high values; 310,000 tested, 1.3% active; AID 2642;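 active means compounds whose thallium flux B-score, printed positive for inhibition, exceeds three library SD while starting fluorescence stays within three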;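 further: channel opened by potassium depolarization with thallium stimulus after 20 min compound exposure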
Kir21 block – Kir2.1 (mouse) channel inhibition. HEK293-Kir2.1, FluxOR thallium flux fluorescence; hits give low values. P35561. 310,000 tested, 0.85% active. B-score at 10 µM;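 active means fluorescence ratio B-score at or below minus 3 SD of library scores, with starting-brightness B-score within 2 SD, cut at about -4.2 in these data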;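 further: channel flux triggered by added potassium and thallium sulfate stimulus; B-score of peak minus minimum fluorescence over baseline after thallium stimulus; more negative B-score means stronger Kir2.1 block with less thallium influx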
Target sequence (P35561 whole entry, looked up): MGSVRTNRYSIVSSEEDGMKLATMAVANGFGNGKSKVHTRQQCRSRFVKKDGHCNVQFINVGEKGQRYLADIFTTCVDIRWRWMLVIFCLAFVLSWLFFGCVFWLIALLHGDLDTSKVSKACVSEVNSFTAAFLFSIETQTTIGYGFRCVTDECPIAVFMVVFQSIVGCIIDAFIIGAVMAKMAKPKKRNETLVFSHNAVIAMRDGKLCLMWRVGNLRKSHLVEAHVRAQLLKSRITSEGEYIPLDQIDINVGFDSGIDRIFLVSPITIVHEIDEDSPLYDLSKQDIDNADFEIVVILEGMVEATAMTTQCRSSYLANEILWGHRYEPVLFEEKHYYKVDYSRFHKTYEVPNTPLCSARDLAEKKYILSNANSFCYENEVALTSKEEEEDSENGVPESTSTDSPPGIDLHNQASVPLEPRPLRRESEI
KCNK9 inh conf – human KCNK9 inhibitor confirmation. shares compounds with KCNK9 block. HEK293 KCNK9 cells, FluxOR thallium flux fluorescence. inhibition, % at 10 µM. 4,900 tested, 43% active;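 active means thallium signal inhibited by more than 5 SD of the compound-free buffer control wells, on both duplicate plates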
Kir21 sel – mouse Kir2.1 off-target activity of KCNK9 modulators. AID 492993. Kir2.1 cells, FluxOR thallium flux fluorescence. 4,900 tested, 4% active. shares compounds with KCNK9 block. inhibition, % at 10 µM;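 active means thallium signal drop more than 5 SD beyond the mean of the no-compound control wells, seen in both duplicate plates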;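 further: signal is fluorescence rise after thallium addition divided by baseline fluorescence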
KCNK9 uninduced – non-induced cell nonspecific activity of KCNK9 modulators; 4,900 tested, 40% active; inhibition, % at 10 µM; non-induced KCNK9-HEK293, FluxOR thallium flux; shares compounds with KCNK9 block;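 active means thallium signal drop beyond 5 SD of the untreated control mean, on both duplicate plates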
KCNK3 confirm – confirmation of human KCNK3 two-pore domain potassium channel inhibitors; shares compounds with KCNK3 block; CHO-KCNK3 thallium flux, FluxOR fluorescence; 0% buffer, 100% carvedilol maximal block; ratio percent of control, % at 10 µM; 2,400 tested, 99% active; AID 651638;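 active means ratio percent of control, averaged over triplicates, above buffer control mean plus 5 SD, cut at about 64% in these data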;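 further: ratio is the fluorescence rise from min to max over baseline after thallium stimulus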
KCNK3 noninduced – counter-screen for KCNK3 inhibitors: effect in non-induced cells | shares compounds with KCNK3 block | non-induced KCNK3 parental cells, FluxOR thallium flux; hits give low values | thallium flux ratio (lower = more inhibition) at 10 µM | 2,400 tested, 40% active | AID 651747;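 active means thallium flux ratio, averaged over three wells, more than 5 SD below the buffer control mean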;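 further: host cells are CHO cells without KCNK3 induction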
A number is an active result; . = inactive; / = no result given. Only some compounds are listed: those with a hit (about 3.7% of all), similar ones and a draw of the others.

SMILES	KCNQ1 act	hERG protect	KCNK9 block	KCNK3 block	KCNQ1 block	Kir21 block	KCNK9 inh conf	Kir21 sel	KCNK9 uninduced	KCNK3 confirm	KCNK3 noninduced
COc1ccc(-c2ocnc2C(=O)NCc2nn(-c3ccccc3)nc2C)cc1	.	.	.	.	.	.	.	.	.	/	/
CC(C)(C)n1nnnc1C(c1cccnc1)N1CCN(c2cccc(C(F)(F)F)c2)CC1 (stereo not drawn)	.	.	.	-10.3	.	.	/	/	/	77.0	.
Cc1ccccc1OCC(=O)Nc1ccccc1N1CCC(C)CC1	.	.	-12	-10	.	.	44%	31%	38%	111	.
Cc1ccc(S(=O)(=O)NC(=NCc2ccccc2)c2ccc(F)cc2)cc1	.	.	.	.	.	.	/	/	/	/	/
COc1ccc(-c2csc3ncnc(N4CCN(c5ccc(OC)cc5)CC4)c23)cc1	.	.	.	-11	.	.	/	/	/	92.0	.
N/C(Cc1ccc([N+](=O)[O-])cc1)=N\OC(=O)C(c1ccccc1)c1ccccc1	.	.	-10	-9.6	.	.	34%	.	40%	126	.
Cc1cccc(OCC(=O)Nc2ccccc2N2CCCCC2)c1	.	.	-9.9	-9.9	.	.	77%	.	47%	98	.
CCOc1ccc(CN(C)CC(=O)NCc2ccc(F)cc2)cc1	.	.	.	.	.	.	/	/	/	/	/
Clc1ccc(-n2cccc2CN2CCc3c([nH]c4ccccc34)C2c2ccccn2)nc1 (stereo not drawn)	.	.	-8.5	-10	.	.	38%	.	25%	125	0.14
C/C(=N\N1CCN(C2c3ccccc3-c3ccccc32)CC1)c1cccnc1	.	.	.	.	.	.	/	/	/	/	/
O=C(c1ccc2c(c1)OCO2)C1CCCN(C(=O)c2cnn(Cc3ccccc3)c2)C1 (stereo not drawn)	.	.	.	.	.	.	.	.	.	/	/
Cc1ccc(C(=O)COC(=O)CNC(=O)Cc2ccccc2)cc1[N+](=O)[O-]	.	.	.	.	.	.	/	/	/	/	/
COc1ccccc1CNS(=O)(=O)c1cc(-c2cc(C)no2)ccc1C(C)C	.	.	-11	-9.5	6	.	60%	.	38%	119	0.14
COc1ccc(OC)c(NC(=O)CN(Cc2ccc(F)cc2)C2CCCCC2)c1	.	.	-14	-8.8	.	.	69%	.	48%	56	0.12
COC(=O)c1ccc(CSc2nc3ccccc3c(=O)n2Cc2ccco2)o1	.	.	-12	-11	.	.	.	.	38%	118	.
CCOC(=O)C(CCCOc1cccc(CC)c1)C(=O)OCC	.	.	.	-10	.	.	.	.	.	108	.
COc1ccc(/C=N/Nc2nc(C)cc(-c3ccccc3)n2)c(OC)c1	.	.	.	.	.	.	/	/	/	/	/
Cc1ccc(-c2cccc(C(=O)NCc3ccccc3)n2)c2ccccc12	.	.	.	.	.	.	.	.	.	/	/
Cc1ccc2c(CN(C)Cc3ccc(Cl)cc3)cc(=O)oc2c1	.	.	-11.5	-15.9	.	.	37.5%	.	43.5%	94.3	.
CCOc1ccc(N2C(=O)CC(C(C)c3ccccc3)C2=O)cc1 (stereo not drawn)	.	.	.	.	.	.	/	/	/	/	/
O=C(COC(=O)c1ccccc1NC(=O)C1CC1)c1ccc2c(c1)OCCO2	.	.	.	/	.	.	/	/	/	/	/
CC(C)c1ccccc1NC(=O)COC(=O)c1c2c(nc3ccccc13)CCN(Cc1ccccc1)C2	.	.	-12	-9.7	.	.	66%	.	.	132	0.14
O=C(c1ccc2ccccc2c1)C1CCCN(C(=O)c2cnccn2)C1 (stereo not drawn)	.	.	.	.	.	.	.	.	.	/	/
Cc1noc(C)c1C(=O)N1CCN(S(=O)(=O)c2cccc(Cl)c2Cl)CC1	.	.	.	.	.	.	/	/	/	/	/
C#CCOCCOCCOCCNc1nc(N2CCN(C(=O)Cn3cc(CC(C)O)nn3)CC2)nc(N2CCN(C(=O)[C@H]([C@@H](C)CC)n3cc(CCCCN)nn3)CC2)n1 (stereo partly drawn)	/	/	/	.	/	/	/	/	/	/	/
SMILES	KCNQ1 act	hERG protect	KCNK9 block	KCNK3 block	KCNQ1 block	Kir21 block	KCNK9 inh conf	Kir21 sel	KCNK9 uninduced	KCNK3 confirm	KCNK3 noninduced
COc1ccc(NC(=O)N(CCc2ccccc2)Cc2cc3c(C)cc(C)cc3[nH]c2=O)cc1	.	.	.	.	.	.	.	.	.	/	/
Cc1cc(C)cc(NC(=O)NCC2CCN(Cc3cc(C)ccc3C)CC2)c1	.	.	.	.	.	.	/	/	/	/	/
COc1cc(/C=C2\C(=N)N3N=C(S(C)(=O)=O)SC3=NC2=O)cc(OC)c1OCCOc1ccc(C)cc1	.	.	.	-12.1	.	.	.	.	.	99.0	0.136
Cc1ccc(NC(=O)c2cc(S(=O)(=O)N3CCC4(CC3)OCCO4)ccc2F)cc1	.	.	.	.	.	.	/	/	/	/	/
O=C(N/N=C/c1cccc(Oc2ccccc2)c1)c1cccc(Br)c1	.	5.6	-11	-11	.	.	54%	.	26%	99	0.16
Cc1c(F)cccc1NS(=O)(=O)c1ccc2c(c1)c(C)cc(=O)n2C	.	.	.	.	.	.	/	/	/	/	/
COc1cc(C(=O)OCC(=O)c2ccccc2)cc2c1OCCO2	/	/	/	.	/	/	/	/	/	/	/
NC(=O)N/N=C/c1c(O)ccc2oc3c(c12)CCCC3	.	.	.	.	.	.	/	/	/	/	/
CCOC(=O)c1ccccc1NC(=O)N1CCn2c(C)ccc2C1CC (stereo not drawn)	.	.	.	.	.	.	/	/	/	/	/
C=CCn1c(SCC(=O)Nc2ccccc2)nc2scc(-c3cccs3)c2c1=O	.	.	-11	-9.5	.	.	35%	.	34%	114	.
CSc1nc2ccc(NS(=O)(=O)c3ccc(Br)s3)cc2s1	.	.	-8.3	-11	6	.	35%	.	.	127	0.13
